Results of several laboratories.
Each line is one published result; the experiments were not run side by side. pEC50, pIC50: −log10 of the molar value.
Effect on: cell growth or viability

SMILES	cell line	assay	conditions	quantity	result
C=CC(=O)N1CCC[C@@H](n2nc(-c3ccc(Oc4ccccc4)cc3)c3c(N)ncnc32)C1	MINO	ATP luminescence	72 h	GI50	6.31 µM
CC(C)C[C@H](NC(=O)[C@H](Cc1ccccc1)NC(=O)c1cnccn1)B(O)O	SNU1	ATP luminescence		pIC50	7.85
COC(=O)COc1cccc(NC(=O)C2(c3cccc(Br)c3)CC2)c1	U-937	ATP luminescence	72 h	GI50	3.5 µM
COc1ccc(-c2cc(-c3ccc4oc(=O)cc(C)c4c3O)nc(N)n2)cc1	KB	MTT	128 µg/mL, 72 h	inhibition	28%
C=CC(=O)N1CCN(c2cc(-c3noc([C@@]4(C)CCCc5sc(N)c(C#N)c54)n3)nc(N3CCN(C)C[C@@H]3C)c2)CC1	LS-513		5 days	pEC50	5.33
Cc1cc(=O)oc2ccc(-c3cc(-c4cccc(Cl)c4)nc(N)n3)c(O)c12	KB	MTT	32 µg/mL, 72 h	inhibition	16%
Cn1nnc2c(C(N)=O)ncn2c1=O	SNU1			pEC50	3.61
Cc1cc(=O)oc2ccc(-c3cc(-c4ccc(Br)cc4)nc(N)n3)c(O)c12	KB	MTT	2 µg/mL, 72 h	inhibition	0%
COC(=O)COc1ccc(NC(=O)C2(c3ccc(Cl)cc3)CC2)c(C)c1	U-937	ATP luminescence	72 h	GI50	6 µM
C=CC(=O)N1CCC[C@@H](n2nc(-c3ccc(Oc4ccccc4)cc3)c3c(N)ncnc32)C1	U-937	ATP luminescence	72 h	GI50	6.4 µM
COC(=O)COc1ccc(NC(=O)C2(c3ccc(F)cc3)CC2)cc1	U-937	ATP luminescence	72 h	GI50	5.9 µM
Cc1ccc(-c2cc(-c3ccc4oc(=O)cc(C)c4c3O)nc(N)n2)cc1	KB	MTT	8 µg/mL, 72 h	inhibition	0%
COC(=O)COc1ccc(NC(=O)C2(c3ccc(Cl)cc3)CC2)cc1Br	U-937	ATP luminescence	72 h	GI50	1.6 µM
CCn1c(-c2nonc2N)nc2c(C#CC(C)(C)O)ncc(OC[C@H]3CCCNC3)c21	UACC-903	resazurin	72 h	pEC50	4.08
